# Test results as given in ChEMBL document CHEMBL1148154, “New secondary metabolites from the marine endophytic fungus Apiospora montagnei” (J Nat Prod, 2004).
# Calls of active or inactive are those of the source.
# How the values were obtained:
# Priestia megaterium = assay: Antibacterial activity against Bacillus megaterium at 50 ug/disk by agar diffusion assay; format: functional, organism-based
# [1] = system: Aspergillus pseudoglaucus; assay: Antifungal activity against Eurotium repens at 50 ug/disk by agar diffusion assay; format: functional, organism-based
# HepG2 [2] = assay: Cytotoxicity against human HepG2 cells; format: functional
# How it was run: (§1)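 Human tumour lines were HM02 (gastric adenocarcinoma), HepG2 (hepatocellular carcinoma) and MCF7 (breast adenocarcinoma), run following NCI standards. Read-outs were total growth inhibition (TGI) and LC50, defined as a 50% reduction of the initial cell number, in µg/mL. Single-level testing was done at 10 µg/mL.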
# Artemia = assay: Toxicity in brine shrimp; format: organism-based; details: in vivo
# [3] = Cytotoxicity against human HM02 cells; format: functional; how it was run: as §1
# MCF7 [4] = assay: Cytotoxicity against human MCF7 cells; format: functional; how it was run: as §1
# Escherichia coli = assay: Antibacterial activity against Escherichia coli at 50 ug/disk by agar diffusion assay; format: functional, organism-based
# P388 = assay: Cytotoxicity against mouse P388 cells; format: functional; details: read-out: ED50 (the source's name)
# Mycotypha microspora = assay: Antifungal activity against Mycotypha microspora at 50 ug/disk by agar diffusion assay; format: functional, organism-based
# Microbotryum violaceum = assay: Antifungal activity against Microbotryum violaceum at 50 ug/disk by agar diffusion assay; format: functional, organism-based
# [Chlorella] fusca = Antialgal activity against 'Chlorella' fusca at 50 ug/disk by agar diffusion assay; format: functional, organism-based; details: Scenedesmus fuscus
# MCF7 [5] = assay: Cytotoxicity against human MCF7 cells at 10 ug/ml; format: functional, cell-based; how it was run: as §1
# HM02 = assay: Cytotoxicity against human HM02 cells at 10 ug/ml; format: functional, cell-based; how it was run: as §1
# HepG2 [6] = assay: Cytotoxicity against human HepG2 cells at 10 ug/ml; format: functional, cell-based; how it was run: as §1
# [7] = read-out: LC50 (the source's name)
Compound,Activity (Priestia megaterium),Activity [1],GI50 (HepG2 [2]) [µg/mL],TGI (HepG2 [2]) [µg/mL],CC50 (HepG2 [2]; [7]) [µg/mL],Activity (Artemia),GI50 [3] [µg/mL],TGI [3] [µg/mL],"CC50 [3, 7] [µg/mL]",GI50 (MCF7 [4]) [µg/mL],TGI (MCF7 [4]) [µg/mL],CC50 (MCF7 [4]; [7]) [µg/mL],Activity (Escherichia coli),EC50 (P388) [µg/mL],Activity (Mycotypha microspora),Activity (Microbotryum violaceum),Activity ([Chlorella] fusca),Activity (MCF7 [5]),Activity (HM02),Activity (HepG2 [6])
O=C1C(CO)=C[C@H](O)[C@H]2O[C@@H]12,inactive,inactive,0.75,4.6,> 10,Toxic,0.7,1,> 10,0.8,1.5,3.6,inactive,0.2,inactive,inactive,inactive,–,–,–
C[C@@H]1C=C[C@@H]2C[C@H](CO)CC[C@H]2[C@@H]1C(=O)O,inactive,inactive,–,–,–,–,–,–,–,–,–,–,inactive,–,inactive,inactive,inactive,–,–,–
C=C(C(=O)O)C(CCCCCC)C(=O)O (centres undefined),inactive,inactive,–,–,–,–,–,–,–,–,–,–,inactive,–,inactive,inactive,inactive,–,–,–
C=C[C@@]1(C)C=C2C(=O)C(O)=C3[C@](C)(C(=O)O)CC[C@@H]4C[C@]34[C@]2(O)C(=O)C1,inactive,inactive,–,–,–,–,–,–,–,–,–,–,inactive,–,inactive,inactive,inactive,inactive,inactive,inactive
C=C(C(=O)O)C(CCCCC(C)O)C(=O)OC (centres undefined),inactive,inactive,–,–,–,–,–,–,–,–,–,–,inactive,–,inactive,inactive,inactive,–,–,–
